Results reported in ChEMBL document CHEMBL1909525, “Synthesis and anticonvulsant activity of novel 2,6-diketopiperazine derivatives. Part 1: perhydropyrrole[1,2-a]pyrazines” (Eur J Med Chem, 2011).
The source made the active and inactive calls. The rule behind the calls is not given here.

Experiments:
Mus musculus [1] = experiment: Anticonvulsant activity in albino Carworth Farms No.1 mouse assessed as protection against maximal electroshock-induced seizure at 100 mg/kg, ip after 0.5 hrs; format: functional, organism-based; set-up: dose 100 mg/kg
Outline: (§1)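 Mouse MES test with compound given i.p. (30, 100 or 300 mg/kg) in 0.5% methylcellulose; tested at 0.5 and 4 h. Corneal stimulus of 50 mA at 60 Hz for 0.2 s, electrodes primed with 0.5% butacaine in 0.9% NaCl. Protection is abolition of hindlimb tonic extension; scored as protected/tested.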

Mus musculus [2] = experiment: Anticonvulsant activity in albino Carworth Farms No.1 mouse assessed as protection against maximal electroshock-induced seizure at 100 mg/kg, ip after 4 hrs; format: functional, organism-based; set-up: dose 100 mg/kg; outline: as §1
Mus musculus [3] = experiment: Anticonvulsant activity in albino Carworth Farms No.1 mouse assessed as protection against maximal electroshock-induced seizure at 30 mg/kg, ip after 0.5 hrs; format: functional, organism-based; set-up: dose 30 mg/kg; outline: as §1
Mus musculus [4] = experiment: Neurotoxicity in albino Carworth Farms No.1 mouse assessed as motor impairment at 30 mg/kg, ip after 4 hrs by rotarod test; format: toxicity, organism-based; set-up: dose 30 mg/kg, route intraperitoneal; conditions: in vivo
Outline: (§2)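 Rotorod neurotoxicity in mice at 6 r.p.m. Compound given i.p. (30, 100, 300 mg/kg) in 0.5% methylcellulose; tested at 30 min and 4 h. Impairment is inability to keep equilibrium on the rod for a given time; scored as impaired/tested.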

Mus musculus [5] = experiment: Neurotoxicity in albino Carworth Farms No.1 mouse assessed as motor impairment at 30 mg/kg, ip after 0.5 hrs by rotarod test; format: toxicity, organism-based; set-up: dose 30 mg/kg, route intraperitoneal; conditions: in vivo; outline: as §2
Mus musculus [6] = experiment: Anticonvulsant activity in albino Carworth Farms No.1 mouse assessed as protection against subcutaneous metrazol-induced seizure at 30 mg/kg, ip after 4 hrs; format: functional, organism-based; set-up: dose 30 mg/kg
Outline: (§3)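 Mouse scMET test. Compound given i.p. (30, 100 or 300 mg/kg) in 0.5% methylcellulose. Pentylenetetrazole 85 mg/kg (CD97) given s.c. at 0.5 or 4 h, then mice observed for 30 min. Protection is absence of clonic spasms; scored as protected/tested.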

Mus musculus [7] = experiment: Anticonvulsant activity in albino Carworth Farms No.1 mouse assessed as protection against maximal electroshock-induced seizure at 300 mg/kg, ip after 0.5 hrs; format: functional, organism-based; set-up: dose 300 mg/kg; outline: as §1
Mus musculus [8] = experiment: Anticonvulsant activity in albino Carworth Farms No.1 mouse assessed as protection against subcutaneous metrazol-induced seizure at 300 mg/kg, ip after 0.5 hrs; format: functional, organism-based; set-up: dose 300 mg/kg; outline: as §3
Mus musculus [9] = experiment: Neurotoxicity in albino Carworth Farms No.1 mouse assessed as motor impairment at 300 mg/kg, ip after 0.5 hrs by rotarod test; format: toxicity, organism-based; set-up: dose 300 mg/kg, route intraperitoneal; conditions: in vivo; outline: as §2
Mus musculus [10] = experiment: Anticonvulsant activity in albino Carworth Farms No.1 mouse assessed as protection against maximal electroshock-induced seizure at 30 mg/kg, ip after 4 hrs; format: functional, organism-based; set-up: dose 30 mg/kg; outline: as §1
Mus musculus [11] = experiment: Anticonvulsant activity in albino Carworth Farms No.1 mouse assessed as protection against subcutaneous metrazol-induced seizure at 30 mg/kg, ip after 0.5 hrs; format: functional, organism-based; set-up: dose 30 mg/kg; outline: as §3
Mus musculus [12] = experiment: Anticonvulsant activity in albino Carworth Farms No.1 mouse assessed as protection against subcutaneous metrazol-induced seizure at 100 mg/kg, ip after 0.5 hrs; format: functional, organism-based; set-up: dose 100 mg/kg; outline: as §3
Mus musculus [13] = experiment: Anticonvulsant activity in albino Carworth Farms No.1 mouse assessed as protection against subcutaneous metrazol-induced seizure at 300 mg/kg, ip after 4 hrs; format: functional, organism-based; set-up: dose 300 mg/kg; outline: as §3
Mus musculus [14] = experiment: Neurotoxicity in albino Carworth Farms No.1 mouse assessed as motor impairment at 300 mg/kg, ip after 4 hrs by rotarod test; format: toxicity, organism-based; set-up: dose 300 mg/kg, route intraperitoneal; conditions: in vivo; outline: as §2
Mus musculus [15] = experiment: Anticonvulsant activity in albino Carworth Farms No.1 mouse assessed as protection against maximal electroshock-induced seizure at 300 mg/kg, ip after 4 hrs; format: functional, organism-based; set-up: dose 300 mg/kg; outline: as §1
Mus musculus [16] = experiment: Neurotoxicity in albino Carworth Farms No.1 mouse assessed as motor impairment at 100 mg/kg, ip after 0.5 hrs by rotarod test; format: toxicity, organism-based; set-up: dose 100 mg/kg, route intraperitoneal; conditions: in vivo; outline: as §2
Mus musculus [17] = experiment: Anticonvulsant activity in albino Carworth Farms No.1 mouse assessed as protection against subcutaneous metrazol-induced seizure at 100 mg/kg, ip after 4 hrs; format: functional, organism-based; set-up: dose 100 mg/kg; outline: as §3
Mus musculus [18] = experiment: Anticonvulsant activity in albino Carworth Farms No.1 mouse assessed as protection against electric-current for 3 secs-induced seizure at 100 mg/kg, ip after 0.5 hrs by 6Hz minimal clonic seizure test; format: functional
Outline: (§4)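 6 Hz psychomotor seizure test in mice. Compound given i.p. as a suspension in 0.5% methylcellulose. Corneal stimulation at 32 mA, 0.2-ms monopolar rectangular pulses at 6 Hz for 3 s, from a constant-current device. Tests run 0.25–4 h after dosing. A mouse counted as protected if it resumed normal exploratory behaviour within 10 s; scored as protected/tested.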

Mus musculus [19] = experiment: Anticonvulsant activity in albino Carworth Farms No.1 mouse assessed as protection against electric-current for 3 secs-induced seizure at 100 mg/kg, ip after 1 hr by 6Hz minimal clonic seizure test; format: functional, organism-based; set-up: dose 100 mg/kg; outline: as §4
Mus musculus [20] = experiment: Neurotoxicity in albino Carworth Farms No.1 mouse assessed as motor impairment at 100 mg/kg, ip after 2 hrs by rotarod test; format: toxicity, organism-based; set-up: dose 100 mg/kg, route intraperitoneal; conditions: in vivo
Outline: (§5)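 Rotorod neurotoxicity in mice (18–25 g) following i.p. dosing of a suspension in 0.5% methylcellulose in water, tested at intervals between 0.25 and 4 h. Impairment was scored as failure to keep equilibrium on a 6 r.p.m. rod, reported as number impaired/number tested.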

Mus musculus [21] = experiment: Anticonvulsant activity in albino Carworth Farms No.1 mouse assessed as protection against electric-current for 3 secs-induced seizure at 100 mg/kg, ip after 2 hrs by 6Hz minimal clonic seizure test; format: functional, organism-based; set-up: dose 100 mg/kg; outline: as §4
Mus musculus [22] = experiment: Neurotoxicity in albino Carworth Farms No.1 mouse assessed as motor impairment at 100 mg/kg, ip after 0.25 hrs by rotarod test; format: toxicity, organism-based; set-up: dose 100 mg/kg, route intraperitoneal; conditions: in vivo; outline: as §5
Mus musculus [23] = experiment: Anticonvulsant activity in albino Carworth Farms No.1 mouse assessed as protection against electric-current for 3 secs-induced seizure at 100 mg/kg, ip after 4 hrs by 6Hz minimal clonic seizure test; format: functional, organism-based; set-up: dose 100 mg/kg; outline: as §4
Mus musculus [24] = experiment: Anticonvulsant activity in albino Carworth Farms No.1 mouse assessed as protection against electric-current for 3 secs-induced seizure at 100 mg/kg, ip after 0.25 hrs by 6Hz minimal clonic seizure test; format: functional, organism-based; set-up: dose 100 mg/kg; outline: as §4
Mus musculus [25] = experiment: Neurotoxicity in albino Carworth Farms No.1 mouse assessed as motor impairment at 100 mg/kg, ip after 4 hrs by rotarod test; format: toxicity, organism-based; set-up: dose 100 mg/kg, route intraperitoneal; conditions: in vivo; outline: as §2
Mus musculus [26] = experiment: Neurotoxicity in albino Carworth Farms No.1 mouse assessed as motor impairment at 100 mg/kg, ip after 1 hr by rotarod test; format: toxicity, organism-based; set-up: dose 100 mg/kg, route intraperitoneal; conditions: in vivo; outline: as §5
[27] = Neurotoxicity in ip dosed albino Carworth Farms No.1 mouse assessed as motor impairment after 0.25 hrs by rotarod test; format: toxicity, organism-based; conditions: Carworth Farms No.1 (albino), in vivo
Outline: (§6)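 Mouse quantification at the time of peak effect, compound given i.p. in 0.5% methylcellulose. Groups of at least eight mice received varied doses until at least two points fell between 100 and 0% response. PI = TD50/ED50 MES.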

Mus musculus [28] = experiment: Anticonvulsant activity in ip dosed albino Carworth Farms No.1 mouse assessed as time needs to show peak effect for electric-current for 3 secs-induced seizure after 0.25 hrs by 6Hz minimal clonic seizure test; format: functional
Mus musculus [29] = experiment: Anticonvulsant activity in ip dosed albino Carworth Farms No.1 mouse assessed as time needs to show peak effect for protection against maximal electroshock-induced seizure; format: functional
Rattus norvegicus [30] = experiment: Anticonvulsant activity in po dosed albino Sprague-Dawley rat assessed as protection against subcutaneous metrazol-induced seizure after 0.25 hrs; format: functional
Outline: (§7)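 Rats dosed orally, compound in 0.5% methylcellulose. MES at 150 mA, 60 Hz, 0.2 s; scMET with pentylenetetrazole 70 mg/kg s.c. plus 30 min observation; rotorod for toxicity.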

Mus musculus [31] = experiment: Anticonvulsant activity in ip dosed albino Carworth Farms No.1 mouse assessed as protection against subcutaneous metrazol-induced seizure after 0.25 hrs; format: functional; conditions: albino Carworth Farms No.1, 0.25 h
Outline: as §6, with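 “response. ED50 (MES, scMET) and TD50 (rotorod) with 95% CI by probit analysis (Finney).” for “response.”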

Mus musculus [32] = experiment: Anticonvulsant activity in ip dosed albino Carworth Farms No.1 mouse assessed as protection against electric-current for 3 secs-induced seizure after 0.25 hrs by 6Hz minimal clonic seizure test; format: functional; conditions: albino Carworth Farms No.1, ip
Rattus norvegicus [33] = experiment: Anticonvulsant activity in po dosed albino Sprague-Dawley rat assessed as time needs to show peak effect for protection against maximal electroshock-induced seizure after 0.25 hrs; format: functional; outline: as §7
[34] = Neurotoxicity in po dosed albino Sprague-Dawley rat assessed as motor impairment after 0.25 hrs by rotarod test; format: toxicity, organism-based; conditions: in vivo; outline: as §7
Mus musculus [35] = experiment: Anticonvulsant activity in ip dosed albino Carworth Farms No.1 mouse assessed as protection against maximal electroshock-induced seizure after 0.25 hrs; format: functional; conditions: albino Carworth Farms No.1, ip
Outline: as §6, with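 “response. ED50 (MES, scMET) and TD50 (rotorod) with 95% CI by probit analysis (Finney).” for “response.”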

Row | Compound | Activity (Mus musculus [1]) | Activity (Mus musculus [2]) | Activity (Mus musculus [3]) | Activity (Mus musculus [4]) | Activity (Mus musculus [5]) | Activity (Mus musculus [6]) | Activity (Mus musculus [7]) | Activity (Mus musculus [8]) | Activity (Mus musculus [9]) | Activity (Mus musculus [10]) | Activity (Mus musculus [11]) | Activity (Mus musculus [12]) | Activity (Mus musculus [13]) | Activity (Mus musculus [14]) | Activity (Mus musculus [15]) | Activity (Mus musculus [16]) | Activity (Mus musculus [17]) | Time (Mus musculus [28]) [h] | further results
1 | O=C1[C@@H]2CCCN2[C@H](c2ccccc2)C(=O)N1Cc1ccccc1 | inactive | inactive | inactive | Non-toxic | Non-toxic | inactive | inactive | inactive | Non-toxic | inactive | inactive | inactive | inactive | Non-toxic | inactive | Non-toxic | inactive | – | –
2 | COC(=O)[C@@H](c1ccccc1)N1CCC[C@H]1C(N)=O | – | – | – | – | – | – | – | – | Toxic | – | – | – | – | – | – | – | – | – | Activity (Mus musculus [18]): Active
3 | O=C1[C@@H]2CCCN2[C@H](c2ccccc2)C(=O)N1CCc1ccccc1 | inactive | inactive | inactive | Non-toxic | Non-toxic | inactive | inactive | inactive | Non-toxic | inactive | inactive | inactive | inactive | Non-toxic | inactive | Non-toxic | inactive | – | Activity (Mus musculus [19]): inactive; Activity (Mus musculus [20]): Non-toxic; Activity (Mus musculus [21]): inactive; Activity (Mus musculus [22]): Non-toxic; Activity (Mus musculus [23]): inactive; Activity (Mus musculus [24]): inactive; Activity (Mus musculus [25]): Non-toxic; Activity (Mus musculus [26]): Non-toxic
4 | CC[C@@H](C(N)=O)N1CCCC1=O | – | – | – | – | – | – | – | – | – | – | – | – | – | – | – | – | – | 1 | TD50 at 0.25 h [27]: > 500 mg/kg
5 | COC[C@@H](NC(C)=O)C(=O)NCc1ccccc1 [LACOSAMIDE] | – | – | – | – | – | – | – | – | – | – | – | – | – | – | – | – | – | 0.5 | Time (Mus musculus [29]): 0.5 h; ED50 (Rattus norvegicus [30]): > 250 mg/kg; ED50 (Mus musculus [31]): > 25 mg/kg; ED50 (Mus musculus [32]): 9.99 mg/kg; Time (Rattus norvegicus [33]): 0.5 h; TD50 at 0.25 h [34]: > 500 mg/kg; ED50 (Mus musculus [35]): 4.46 mg/kg
